Key:
[1] = AUC in CD-1 mouse at 25 mg/kg, po; format: ADME, organism-based; design: dose 25 mg/kg, route oral; conditions: plasma
In short: (§1)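 Mice dosed with 25 mg/kg p.o. as a 2.5 mg/ml suspension in 0.5% CMC, or with 5 mg/kg i.v. at 1 mg/ml in 10% NMP, 30% PEG 400 and 60% of 10% vitamin E-TPGS. Blood sampled at several time points. Plasma extracted with acidified acetonitrile (8:1) and quantified by LC-MS, LLOQ 12 ng/ml.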

Plasmodium berghei [2] = assay: Antimalarial activity against Plasmodium berghei ANKA infected in NMRI mice (Mus musculus) assessed as cure rate at 60 mg/kg, perorally administered as single dose […]; format: functional; conditions: route oral
In short: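 Female NMRI mice (20–22 g), 5 per group, infected intravenously with 0.2 ml of 1 × 10^8 parasitized erythrocytes/ml from a fresh donor mouse. Compound suspended in 0.5% carboxymethyl cellulose and given orally. Survival followed to day 30 post-infection; an animal was scored cured if it survived to day 30 without parasites.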

[3] = Half life in CD-1 mouse at 25 mg/kg, po; format: ADME, organism-based; design: dose 25 mg/kg, route oral; conditions: in vivo; in short: as §1
Plasmodium berghei [4] = assay: Antimalarial activity against Plasmodium berghei ANKA infected in NMRI mice (Mus musculus) assessed as reduction in parasitemia at 30 mg/kg, perorally administered as single dose measured on day 3 postinfection; format: functional; design: scale not given: the % may be the effect or the level left; conditions: route oral
In short: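 P. berghei ANKA given intravenously to groups of 5 female NMRI mice (20–22 g): 0.2 ml of 1 × 10^8 parasitized erythrocytes/ml from a donor mouse. Oral dosing in 0.5% carboxymethyl cellulose. Parasitemia counted by microscopy. Activity is the control-minus-treated parasitemia difference, expressed as percent of untreated controls.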

Rattus norvegicus = assay: Toxicity in Wistar rat assessed as occurrence of inflammatory changes in gastric tract at => 50 mg/kg, po after 2 weeks; format: organism-based, Stomach; design: dose 50 mg/kg, route oral; conditions: in vivo, 336 h
In short: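 Male Wistar rats, about 10 weeks old (254–292 g), 5 per group, gavaged daily with 50, 150 or 500 mg/kg/day. Vehicle was 10% of 1% aqueous Solutol HS15 plus 90% of 0.5% aqueous methylcellulose; exploratory 2-week design. Clinical observations, body weight, food intake, hematology, clinical chemistry and gross pathology recorded. Histopathology covered gross lesions and selected organs in the control and low-dose groups.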

Mus musculus = assay: Toxicity in NMRI mice (Mus musculus) infected with Plasmodium berghei ANKA at 100 mg/kg, perorally administered as single dose measured up to 30 days postinfection; format: organism-based; design: dose 100 mg/kg, route oral; conditions: in vivo, po, 720 h
Plasmodium berghei [5] = assay: Antimalarial activity against Plasmodium berghei ANKA infected in NMRI mice (Mus musculus) assessed as survival rate at 10 mg/kg, perorally administered as single dose; format: functional; conditions: route oral
In short: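 Infection: 5 female NMRI mice (20–22 g) per group, inoculated intravenously with 0.2 ml of donor blood at 1 × 10^8 parasitized erythrocytes/ml. Oral administration in 0.5% carboxymethyl cellulose. Survival time recorded up to 30 days after infection and averaged per group.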

## COc1ccc(OC)c(CNc2ccc3nc(N)nc(N)c3c2Cl)c1
[1]
  AUC: 44.6 µM·h
Plasmodium berghei [2]
  Activity: 0%
[3]
  half-life: 4.84 h
Plasmodium berghei [4]
  Activity: >99.99%
Rattus norvegicus
  Activity: Toxic
Mus musculus
  Activity: 0%
Plasmodium berghei [5]
  Survival: 6 days

Source: ChEMBL document CHEMBL1255487, “Preclinical evaluation of the antifolate QN254, 5-chloro- N'6'-(2,5-dimethoxy-benzyl)-quinazoline-2,4,6-triamine, as an antimalarial drug candidate” (Antimicrob Agents Chemother, 2010)
